Each structure is given as a SMILES string. The source made the active and inactive calls. The calls are words filed in the database; no cut-off is given here.

The species entered for data set [1] is Sus scrofa. The data set is described as follows: Activation of pig heart PDC assessed as production of NADH at 10 mM in presence of ATP. The essentials:
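Pig PDC with its intrinsic PDKs preincubated 40 min at 37 °C at 80 µg/ml in Mops buffer pH 7.20 with acetyl-CoA, NADH, NaF. Kinase step run 3 min at 37 °C after 2.2-fold dilution into buffer with 55 µM ADP and 100 µM ATP, stopped with ADP/pyruvate. Residual PDC activity read as NADH at 340 nm in Tris pH 7.8 with NAD+, pyruvate, CoA, thiamine pyrophosphate.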

The test system of data set [2] is MCF7. The data set is described as follows: Induction of apoptosis in human MCF7 assessed as necrotic cells at 10 mM after 10 hrs by FITC-annexin V/propidium iodide staining-based flow cytometric analysis (reference value: 1.86%). In kind it is functional. On the technique in general: Flow cytometry measures light scatter and fluorescence of single cells or particles in a stream.

Data set [3] has as its system MCF7. The data set is described as follows: Induction of apoptosis in human MCF7 assessed as late apoptotic cells at 10 mM after 10 hrs by FITC-annexin V/propidium iodide staining-based flow cytometric analysis (reference value: 1.95%). In kind it is functional.
The subject of data set [4] is A549. The data set is described as follows: Cytotoxicity against human A549 cells assessed as growth inhibition after 72 hrs by MTT assay. Particulars: A549, 72 h. In kind it is functional, cell-based. For orientation: Tetrazolium dyes change colour on reduction, which living cells bring about.
Data set [5] deals with T1, [Pyruvate dehydrogenase (acetyl-transferring)] kinase isozyme 1, mitochondrial (Homo sapiens, UniProt Q15118). Particulars: MCF7, 10 mM.
The target in data set [6] is T1, [Pyruvate dehydrogenase (acetyl-transferring)] kinase isozyme 1, mitochondrial. Particulars: MCF7, 10 mM. This is another data set of the same source.
Data set [7] relates to MCF7. The data set is described as follows: Reversal of hyperpolarized mitochondrial membrane potential in human MCF7 cells assessed as cells with vital and intact mitochondrial membranes at 20 uM after 12 hrs by JC1 staining-based flow cytometric analysis. In kind it is functional. In outline: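 MCF-7 cells treated 12 h (5, 10 or 20 µM), then stained with JC-1. Depolarization read as the ratio of green J-monomer to red J-aggregate fluorescence.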

The subject of data set [8] is MCF7. The data set is described as follows: Induction of apoptosis in human MCF7 assessed as viable cells at 10 mM after 10 hrs by FITC-annexin V/propidium iodide staining-based flow cytometric analysis (reference value: 93.8%). Particulars: MCF7, 10 h, read-out: Activity. In kind it is functional.
For data set [9], the system named is MCF7. The data set can be described thus: Cytotoxicity against human MCF7 cells assessed as growth inhibition after 72 hrs by MTT assay. In kind it is functional, cell-based. Particulars: MCF7, 72 h.
Data set [10] relates to MCF7. The data set is described as follows: Induction of apoptosis in human MCF7 assessed as early apoptotic cells at 10 mM after 10 hrs by FITC-annexin V/propidium iodide staining-based flow cytometric analysis (reference value: 2.38%). In kind it is functional.
Data set [11] deals with T1, [Pyruvate dehydrogenase (acetyl-transferring)] kinase isozyme 1, mitochondrial. Particulars: MCF7, 10 mM. The source holds these as a separate data set.
Data set [12] has the same target. Particulars: MCF7, 10 mM. This is another data set of the same source.
For data set [13] the target is unchanged. Particulars: MCF7, 10 mM. The source holds these as a separate data set.
Data set [14] in a line: Cytotoxicity against human MCF10A cells assessed as growth inhibition at 20 uM after 72 hrs by MTT assay relative to control. In kind it is cell-based, MCF-10A. Particulars: read-out: GI.
In data set [15] the test system is MCF7. The data set is described as follows: Reversal of hyperpolarized mitochondrial membrane potential in human MCF7 cells assessed as cells with vital and intact mitochondrial membranes at 10 mM after 12 hrs by JC1 staining-based flow cytometric analysis. In kind it is functional. In outline:
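MCF-7 treated 12 h, then stained with JC-1. Mitochondrial potential read as the ratio of green J-monomer to red J-aggregate fluorescence, where a higher ratio marks depolarization. P < 0.05 computed against the […] DCA-treated group.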

A short description of data set [16]: Cytotoxicity against human MCF10A cells assessed as growth inhibition at 10 mM after 72 hrs by MTT assay relative to control. In kind it is cell-based, MCF-10A. Particulars: read-out: GI.
Data set [17] deals with MCF7. The data set can be described thus: Cytotoxicity against human MCF7 cells assessed as growth inhibition at 40 uM after 72 hrs by IncuCyte Zoom live cells imaging method. In kind it is functional, cell-based.
The nature of data set [18]: Cytotoxicity against human MCF10A cells assessed as growth inhibition at 40 uM after 72 hrs by MTT assay relative to control. In kind it is cell-based, MCF-10A. Particulars: read-out: GI.
Data set [19] relates to MCF7. The data set can be described thus: Induction of apoptosis in human MCF7 assessed as early apoptotic cells at 20 uM after 10 hrs by FITC-annexin V/propidium iodide staining-based flow cytometric analysis (reference value: 2.38%). In kind it is functional.
Data set [20] has as its target T1, [Pyruvate dehydrogenase (acetyl-transferring)] kinase isozyme 1, mitochondrial. The data set is described as follows: Inhibition of recombinant N-terminal 6xHis-SUMO-tagged human PDK1 (29 to 436 residues) expressed in Escherichia coli BL-21 assessed as activation of PDC at 50 uM.
Data set [21] is described as follows: Cytotoxicity against human MCF10A cells assessed as growth inhibition at 10 uM after 72 hrs by MTT assay relative to control. Particulars: read-out: GI. In kind it is cell-based, MCF-10A.
Data set [22] is filed under the species Sus scrofa. The data set can be described thus: Activation of pig heart PDC assessed as production of NADH at 50 uM in absence of ATP. The essentials: (§1)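 Pig heart PDC (80 µg/ml, carrying intrinsic PDK activity) preincubated 40 min at 37 °C in Mops pH 7.20 buffer with NaF, acetyl-CoA, NADH and DTT. Kinase step 3 min at 37 °C with 55 µM ADP and 100 µM ATP, or no ATP. Stopped with ADP/pyruvate. Residual PDC activity then read as NADH formation at 340 nm, 37 °C, in Tris pH 7.8 with TPP, NAD+, pyruvate and CoA.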

Data set [23] concerns the target T1, [Pyruvate dehydrogenase (acetyl-transferring)] kinase isozyme 1, mitochondrial. The data set is described as follows: Inhibition of PDK1 in human MCF7 cells assessed as decrease in extracellular acidification rate at 20 uM after 12 hrs. In kind it is cell-based. The essentials:
(§2)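 MCF-7 cells at 2.7×10⁴ cells/well in XF24 plates, attached, then grown 24 h at 37 °C in 5% CO2. Treated 12 h at 5, 10 or 20 µM, rinsed into glycolysis stress-test medium and held 1 h at 37 °C without CO2. OCR, ECAR and PPR then measured on a Seahorse XFe24 analyser. Significance P < 0.05 versus untreated control.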

Data set [24] shares this target. The data set is described as follows: Inhibition of PDK1 in human MCF7 cells assessed as increase in oxygen consumption rate at 20 uM after 12 hrs. In kind it is cell-based. The essentials: as §2
The subject of data set [25] is MCF7. The data set is described as follows: Induction of apoptosis in human MCF7 assessed as necrotic cells at 20 uM after 10 hrs by FITC-annexin V/propidium iodide staining-based flow cytometric analysis (reference value: 1.86%). In kind it is functional.
Data set [26] deals with MCF7. The data set is described as follows: Induction of mitochondrial membrane potential depolarization in human MCF7 cells at 60 uM after 12 hrs by TMRM staining-based assay. In kind it is functional, cell-based.
In data set [27] the test system is MCF7. The data set is described as follows: Cytotoxicity against human MCF7 cells assessed as growth inhibition at 40 uM after 72 hrs by MTT assay relative to control. In kind it is functional, cell-based.
The species entered for data set [28] is Sus scrofa. The data set can be described thus: Activation of pig heart PDC assessed as production of NADH at 50 uM in presence of ATP. In outline:
as §1

The target in data set [29] is T1, [Pyruvate dehydrogenase (acetyl-transferring)] kinase isozyme 1, mitochondrial. The data set is described as follows: Inhibition of PDK1 in human MCF7 cells assessed as increase in ratio of oxygen consumption rate to extracellular acidification rate at 20 uM after 12 hrs. In kind it is cell-based. The essentials: as §2
Data set [30] shares this target. The data set can be described thus: Inhibition of recombinant N-terminal 6xHis-SUMO-tagged human PDK1 (29 to 436 residues) expressed in Escherichia coli BL-21 assessed as suppression of PDC phosphorylation at S293 at 50 uM after 30 mins by Western blot method.
The target is the same in data set [31]. The data set is described as follows: Inhibition of PDK1 in human MCF7 cells assessed as decrease in proton production rate at 20 uM after 12 hrs. In kind it is cell-based. In outline: as §2
Data set [32] relates to MCF7. The data set is described as follows: Induction of apoptosis in human MCF7 assessed as late apoptotic cells at 20 uM after 10 hrs by FITC-annexin V/propidium iodide staining-based flow cytometric analysis (reference value: 1.95%). In kind it is functional.
Data set [33] deals with A549. The data set can be described thus: Cytotoxicity against human A549 cells assessed as growth inhibition at 40 uM after 72 hrs by MTT assay relative to control. In kind it is functional, cell-based.
The target of data set [34] is T1, [Pyruvate dehydrogenase (acetyl-transferring)] kinase isozyme 1, mitochondrial. The data set can be described thus: Inhibition of PDK1 in human MCF7 cells assessed as decrease in lactate production at 20 uM after 12 hrs.
Data set [35] shares this target. The data set is described as follows: Inhibition of recombinant N-terminal 6xHis-SUMO-tagged human PDK1 (29 to 436 residues) expressed in Escherichia coli BL-21 assessed as phosphorylation of RYHGHSMSDP at 50 uM after 30 mins by Kinase-Glo luminescent assay. In general terms: Kinase-Glo reads ATP consumption through a luciferase reaction.
Data set [36] concerns MCF7. The data set is described as follows: Induction of apoptosis in human MCF7 assessed as viable cells at 20 uM after 10 hrs by FITC-annexin V/propidium iodide staining-based flow cytometric analysis (reference value: 93.8%). In kind it is functional. Particulars: MCF7, 10 h, read-out: Activity.
Data set [37] concerns A549. The data set is described as follows: Cytotoxicity against human A549 cells assessed as growth inhibition at 40 uM after 72 hrs by IncuCyte Zoom live cells imaging method. In kind it is functional, cell-based.

The IC50 is the midpoint of a concentration-inhibition curve. For the compound `O=C([O-])C(Cl)Cl.[Na+]` [SODIUM DICHLOROACETATE], in data set [1], the result was Active. The Activity in data set [2] was determined as 3.09%; in data set [3], 9.94%; in data set [7], 77.7%; in data set [10] it was 3.64%; in data set [15] it was 69%. Also, the 50% inhibitory concentration (IC50) in data set [4] stood at 23600 µM; in [9] it was 12400 µM. In addition, the inhibition result in data set [5], in [6], in data set [11], in [12] and in data set [13] was “Active” throughout. In data set [8], the viability at 10000 µM was 83.3%. The inhibition at 72 h, 20 µM in [14] was 3.42%. Also, the inhibition at 72 h, 10000 µM in [16] turned out to be 41.1%.
On to `O=C(Nc1c(Cl)ncnc1Cl)C(Cl)Cl`, for which the “growth inhibition (GI)” value in [17], in data set [27] and in data set [33] was “Active” each time. The inhibition at 72 h, 40 µM in data set [18] was found to be 42.4%. For the same compound, the Activity in [19] is on record as 4.84%; in data set [7], 60.1%; in [25], 3.91%; in data set [32], 10.6%. The IC50 in data set [4] came to 28.4 µM; in [9] it was 19.3 µM. The inhibition entry in [20], in [23], in [24], in data set [29], in data set [30] and in data set [31] was “Active” in each case. Moreover, the inhibition entry in [34] and in data set [35] was “Active” in each case. Besides, the inhibition at 72 h, 10 µM in data set [21] amounted to 4.91%. In addition, the outcome in [22] and in data set [26] was Active. Also, the outcome in [28] was inactive. Also, the viability at 20 µM in [36] is 80.7%.
Regarding `Cc1nc(Cl)c(NC(=O)C(Cl)Cl)c(Cl)n1`, in data set [18], the inhibition at 72 h, 40 µM turned out to be 41.6%. Besides, the Activity in data set [19] is given as 4.43%; in data set [7], 68.6%; in [25], 2.7%; in data set [32], 9.87%. The IC50 in data set [4] worked out at 26 µM; in data set [9], 22.9 µM. Besides, the inhibition result in [20], in data set [23], in data set [24], in data set [29], in [30] and in data set [31] was “Active” throughout. Further, the inhibition result in data set [34] and in data set [35] was “Active” throughout. Besides, the inhibition at 72 h, 10 µM in data set [21] came to 7.57%. Also, the “growth inhibition (GI)” value in data set [37], in [27] and in [33] was “Active” in each case. Further, the outcome in data set [22] and in data set [26] was Active. Moreover, the result in data set [28] was inactive. The viability at 20 µM in data set [36] amounted to 83%.
